Source: ChEMBL document CHEMBL1153929, “Exploration and synthesis of curcumin analogues with improved structural stability both in vitro and in vivo as cytotoxic agents” (Bioorg Med Chem, 2009)

Assays:
KB (human) = assay: Cytotoxicity against human KB cells after 72 hrs by MTT assay
[1] = Hydrolytic stability assessed as compound degradation at 2 mg in sodium dihydrogen phosphate buffered 0.3% sodium carboxymethylcellulose solution at pH 7.4 after 45 hrs by HPLC; format: physicochemical; details: read-out: Activity
Method in brief: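 2 mg of sample was vortexed into 1 ml of 0.3% (w/v) CMCNa solution in phosphate buffer at pH 7.4 and kept in the dark at 37 °C. HPLC peak areas were recorded. Degradation = (area at 0 h − area at end time) / area at 0 h × 100%.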

HL-60 (human) = assay: Cytotoxicity against human HL60 cells after 72 hrs by MTT assay; details: HL-60, 72 h
PC-3 = assay: Cytotoxicity against human PC3 cells after 72 hrs by MTT assay; format: functional, cell-based; details: PC-3, 72 h
Method in brief: (§1)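 Cells were plated at 5000 per well in 1640 medium with 5% heat-inactivated calf serum and penicillin/streptomycin, at 37 °C and 5% CO2. After 24 h, compounds in DMSO were added at final 100, 33.3, 11.1 and 3.7 µg/ml for 72 h. MTT (5 mg/ml in 0.9% NaCl) was then added for 3 h, the formazan dissolved in DMSO, and absorbance read at 570 nm.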

HeLa = assay: Cytotoxicity against human HeLa cells after 72 hrs by MTT assay; format: functional, cell-based
Method in brief: as §1

[2] = Cytotoxicity against human LS 174T cells after 72 hrs by MTT assay; format: functional, cell-based; details: LS174T
Method in brief: as §1

CNE = assay: Cytotoxicity against human CNE cells after 72 hrs by MTT assay; format: functional, cell-based
Method in brief: as §1

BGC-823 = assay: Cytotoxicity against human BGC823 cells after 72 hrs by MTT assay; format: functional, cell-based; details: BGC-823, 72 h
Method in brief: as §1

Row | Compound | IC50 (KB (human)) [µM] | degraded at 45 h [1] [%] | IC50 (HL-60 (human)) [µM] | IC50 (PC-3) [µM] | IC50 (HeLa) [µM] | IC50 [2] [µM] | IC50 (CNE) [µM] | IC50 (BGC-823) [µM]
1 | CC(C)(C)c1ccc(/C=C2\CCC/C(=C\c3ccc(C(C)(C)C)cc3)C2=O)cc1 | 78.9 | 0 | – | – | – | – | – | –
2 | O=C(/C=C/C=C/c1ccccc1)/C=C/C=C/c1ccccc1 | – | 0 | 36.5 | – | – | – | – | –
3 | O=C1/C(=C/C=C/c2ccccc2)CC/C1=C\C=C\c1ccccc1 | – | 0 | – | 117 | – | – | – | –
4 | COc1cc(/C=C/C(=O)/C=C/c2cc(OC)c(OC)c(OC)c2)cc(OC)c1OC | 98.7 | 0 | – | 8.8 | 95 | 148 | – | –
5 | CC(C)(C)c1ccc(/C=C/C(=O)/C=C/c2ccc(C(C)(C)C)cc2)cc1 | – | 0 | – | 12 | 21.8 | – | 89.8 | –
6 | C=CCOc1cc(/C=C2\CC/C(=C\c3ccc(OC)c(OCC=C)c3)C2=O)ccc1OC | – | 0 | – | – | – | – | – | 32.6
7 | COc1cc(/C=C2\CCC/C(=C\c3cc(OC)c(OC)c(OC)c3)C2=O)cc(OC)c1OC | 117 | 0 | 29.3 | 22.7 | 27.5 | – | – | –
8 | O=C(/C=C/c1ccc(F)cc1)/C=C/c1ccc(F)cc1 | 94.6 | 0 | – | 15.2 | – | 98.8 | – | –
9 | C=CCOc1ccc(/C=C/C(=O)/C=C/c2ccc(OCC=C)cc2)cc1 | – | 0 | 64.6 | – | – | – | – | –
10 | COc1ccccc1/C=C/C(=O)/C=C/c1ccccc1OC | < 12.6 | 0 | < 12.6 | – | 161 | – | – | –
11 | O=C(/C=C/c1ccc(O)cc1)/C=C/c1ccc(O)cc1 | 41.5 | 0 | – | 48.9 | 217 | – | – | –
12 | COc1ccccc1/C=C1\CC/C(=C\c2ccccc2OC)C1=O | – | 0 | 2.3 | 5.3 | – | – | – | –
13 | O=C(/C=C/c1ccc(OC2CCCCO2)cc1)/C=C/c1ccc(OC2CCCCO2)cc1 (configuration not stated) | – | 0 | 0.3 | 43.4 | – | – | – | –
14 | O=C1/C(=C/c2cccs2)CCC/C1=C\c1cccs1 [TENYLIDONE] | 86 | 0 | – | – | – | – | – | –
15 | COc1cccc(/C=C/C(=O)/C=C/c2cccc(OC)c2OC)c1OC | 24.3 | 0 | 4.5 | – | – | 48 | – | 24.4
16 | CN(C)CCCOc1ccc(/C=C2\CC/C(=C\c3ccc(OCCCN(C)C)cc3)C2=O)cc1 | 3.3 | 0 | – | – | – | – | 2.4 | –
17 | Cc1ccc(/C=C2\CCC/C(=C\c3ccc(C)s3)C2=O)s1 | 249 | 0 | – | 77.6 | – | – | – | –
18 | O=C1/C(=C/c2ccc(Br)o2)CCC/C1=C\c1ccc(Br)o1 | – | 0 | 65.8 | 21.8 | – | – | – | –
19 | O=C(/C=C/c1ccc(Br)o1)/C=C/c1ccc(Br)o1 | 24.5 | 0 | – | 34.3 | 16.8 | 58.8 | – | 30.9
20 | O=C1/C(=C/c2ccc(OC3CCCCO3)cc2)CC/C1=C\c1ccc(OC2CCCCO2)cc1 (configuration not stated) | – | 0 | – | – | 39.1 | – | – | –
21 | Cn1cccc1/C=C1\CCC/C(=C\c2cccn2C)C1=O | 2.3 | 0 | – | – | – | – | – | –
22 | CCOc1ccc(/C=C2\CC/C(=C\c3ccc(OCC)cc3)C2=O)cc1 | – | 0 | – | – | 24 | – | – | –
23 | Cn1cccc1/C=C1\CC/C(=C\c2cccn2C)C1=O | – | 0 | – | – | – | 9.2 | – | –
24 | C=CCOc1ccc(/C=C2\CCC/C(=C\c3ccc(OCC=C)cc3)C2=O)cc1 | 85.3 | 0 | – | – | – | – | – | –
25 | C=CCOc1ccc(/C=C2\CCC/C(=C\c3ccc(OCC=C)c(OC)c3)C2=O)cc1OC | 102 | 0 | – | – | – | – | – | –

Row | Compound | IC50 (KB (human)) [µM] | degraded at 45 h [1] [%] | IC50 (HL-60 (human)) [µM] | IC50 (PC-3) [µM] | IC50 (HeLa) [µM] | IC50 [2] [µM] | IC50 (CNE) [µM] | IC50 (BGC-823) [µM]
26 | O=C1/C(=C/c2ccccc2Cl)CCC/C1=C\c1ccccc1Cl | 6.7 | 0 | 98.3 | 13.8 | – | 4.2 | – | 4.4
27 | O=C(/C=C/c1ccccc1Cl)/C=C/c1ccccc1Cl | 59 | 0 | 8.6 | – | – | – | – | –
28 | O=C1/C(=C/c2ccccc2Br)CC/C1=C\c1ccccc1Br | 109 | 0 | – | 24.7 | – | – | 32.8 | –
29 | COc1cc(/C=C2\CCC/C(=C\c3ccc(O)c(OC)c3)C2=O)ccc1O [CYCLOVALONE] | < 10.1 | 0 | – | – | – | 4.6 | 17.6 | –
30 | O=C1/C(=C/c2ccc(Br)s2)CC/C1=C\c1ccc(Br)s1 | – | 0 | – | – | – | 9 | – | –
31 | O=C1/C(=C/c2ccccc2C(F)(F)F)CC/C1=C\c1ccccc1C(F)(F)F | < 9.34 | 0 | – | – | – | 213 | – | –
32 | CN(C)c1ccc(/C=C2\CC/C(=C\c3ccc(N(C)C)cc3)C2=O)cc1 | – | 0 | – | – | – | – | – | –
33 | O=C1/C(=C/c2ccc(OC3CCCCO3)cc2)CCC/C1=C\c1ccc(OC2CCCCO2)cc1 (configuration not stated) | – | 0 | 134 | – | – | 3.9 | – | –
34 | O=C(/C=C/c1ccccc1C(F)(F)F)/C=C/c1ccccc1C(F)(F)F | < 3.7 | 0 | < 10 | 0.35 | – | – | – | –
35 | O=C1/C(=C/c2cccc(Br)c2)CCC/C1=C\c1cccc(Br)c1 | 15.9 | 0 | – | – | 15.7 | 11.5 | – | –
36 | O=C1/C(=C/c2ccccc2Br)CCC/C1=C\c1ccccc1Br | 55.3 | 0 | – | – | – | – | – | –
37 | Cc1ccsc1/C=C/C(=O)/C=C/c1sccc1C | – | 0 | – | 138 | – | – | – | –
38 | O=C(/C=C/c1ccc2ccccc2c1)/C=C/c1ccc2ccccc2c1 | – | 0 | 69.2 | – | – | – | – | 39.7
39 | O=C1/C(=C/c2ccc3c(c2)OCO3)CC/C1=C\c1ccc2c(c1)OCO2 | – | 0 | 225 | – | – | – | – | –
40 | O=C1/C(=C/c2ccccc2Cl)CC/C1=C\c1ccccc1Cl | 96 | 0 | 87.2 | – | – | – | – | –
41 | O=C1/C(=C/c2ccccc2C(F)(F)F)CCC/C1=C\c1ccccc1C(F)(F)F | 54 | 0 | – | – | 46.3 | – | – | –
42 | Cc1ccc(C)c(/C=C2\CCC/C(=C\c3cc(C)ccc3C)C2=O)c1 | 35.3 | 0 | – | – | – | – | – | –
43 | CCOc1ccc(/C=C2\CCC/C(=C\c3ccc(OCC)cc3)C2=O)cc1 | – | 0 | 85.8 | – | – | 5.6 | – | –
44 | COc1cccc(/C=C2\CC/C(=C\c3cccc(OC)c3OC)C2=O)c1OC | – | 0 | – | – | 249 | – | – | –
45 | COc1cccc(/C=C2\CCC/C(=C\c3cccc(OC)c3OC)C2=O)c1OC | 179 | 0 | – | – | – | 84.5 | – | 55.3
46 | O=C1/C(=C/C=C/c2ccccc2)CCC/C1=C\C=C\c1ccccc1 | 29.4 | 0 | – | 61.5 | 49.9 | 24.3 | – | 15.6
47 | COc1cc(/C=C2\CC/C(=C\c3cc(OC)c(OC)c(OC)c3)C2=O)cc(OC)c1OC | – | 0 | – | – | – | – | – | –
48 | O=C1/C(=C/c2ccc(F)cc2)CC/C1=C\c1ccc(F)cc1 | – | 0 | – | – | 1.2 | – | – | –
49 | O=C1/C(=C/c2ccc3ccccc3c2)CC/C1=C\c1ccc2ccccc2c1 | – | 0 | – | – | – | – | – | 38.1
